This is an account of results in ChEMBL document CHEMBL1681716, “Novel dihydrothieno[2,3-e]indazole derivatives as IκB kinase inhibitors” (Bioorg Med Chem Lett, 2011).

In one assay the test system is THP-1. Put plainly: Antiinflammatory activity in human THP1 cells assessed as inhibition of LPS-induced TNF-alpha production after 6 hrs by ELISA. As to conditions: THP-1, 6 h. (In general: In an ELISA, binding on a coated surface is turned into a signal by an enzyme label.)
The target in assay [1] is T1, Inhibitor of nuclear factor kappa-B kinase subunit beta (Homo sapiens, UniProt O14920).
T1 sequence (O14920 whole entry): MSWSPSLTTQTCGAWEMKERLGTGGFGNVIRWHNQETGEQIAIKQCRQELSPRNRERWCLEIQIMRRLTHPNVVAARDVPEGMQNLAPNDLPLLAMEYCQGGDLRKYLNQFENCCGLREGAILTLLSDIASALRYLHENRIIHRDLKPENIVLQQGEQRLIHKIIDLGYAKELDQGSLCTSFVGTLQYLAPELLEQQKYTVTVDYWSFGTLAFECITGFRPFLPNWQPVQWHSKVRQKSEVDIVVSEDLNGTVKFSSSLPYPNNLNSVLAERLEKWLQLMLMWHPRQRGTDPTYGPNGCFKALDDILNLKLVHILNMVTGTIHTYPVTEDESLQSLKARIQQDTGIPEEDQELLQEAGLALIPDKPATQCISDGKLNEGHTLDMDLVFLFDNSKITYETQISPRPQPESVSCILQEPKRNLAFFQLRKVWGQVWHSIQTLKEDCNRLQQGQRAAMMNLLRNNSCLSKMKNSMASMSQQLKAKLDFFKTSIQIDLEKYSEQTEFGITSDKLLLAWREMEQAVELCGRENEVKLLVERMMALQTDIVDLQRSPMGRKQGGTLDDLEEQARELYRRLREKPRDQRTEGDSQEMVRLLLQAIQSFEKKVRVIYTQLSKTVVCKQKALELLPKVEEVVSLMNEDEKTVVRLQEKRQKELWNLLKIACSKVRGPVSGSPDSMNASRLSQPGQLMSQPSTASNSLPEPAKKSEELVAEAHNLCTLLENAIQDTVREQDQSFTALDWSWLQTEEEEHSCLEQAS
Briefly: Inhibition of human IKK-beta by substrate phosphorylation assay. The procedure, abridged: (§1)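 Human IKK-α or IKK-β was tested on a biotinylated 21-residue IκBα peptide captured on avidin-coated plates and blocked with 3% BSA. Enzyme in 25 mM Tris pH 7.4, 2 mM DTT and 0.01% Tween 20 was preincubated with compound (1% DMSO) for 10 min at 25 °C. An ATP/MgCl₂ solution started the reaction, which ran 60 min at 25 °C. Phospho-IκBα was detected with a mouse monoclonal antibody, then HRP anti-mouse IgG and TMB.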

For assay [2], the target named is T2, Inhibitor of nuclear factor kappa-B kinase subunit alpha (Homo sapiens, UniProt O15111).
T2 sequence (O15111 whole entry): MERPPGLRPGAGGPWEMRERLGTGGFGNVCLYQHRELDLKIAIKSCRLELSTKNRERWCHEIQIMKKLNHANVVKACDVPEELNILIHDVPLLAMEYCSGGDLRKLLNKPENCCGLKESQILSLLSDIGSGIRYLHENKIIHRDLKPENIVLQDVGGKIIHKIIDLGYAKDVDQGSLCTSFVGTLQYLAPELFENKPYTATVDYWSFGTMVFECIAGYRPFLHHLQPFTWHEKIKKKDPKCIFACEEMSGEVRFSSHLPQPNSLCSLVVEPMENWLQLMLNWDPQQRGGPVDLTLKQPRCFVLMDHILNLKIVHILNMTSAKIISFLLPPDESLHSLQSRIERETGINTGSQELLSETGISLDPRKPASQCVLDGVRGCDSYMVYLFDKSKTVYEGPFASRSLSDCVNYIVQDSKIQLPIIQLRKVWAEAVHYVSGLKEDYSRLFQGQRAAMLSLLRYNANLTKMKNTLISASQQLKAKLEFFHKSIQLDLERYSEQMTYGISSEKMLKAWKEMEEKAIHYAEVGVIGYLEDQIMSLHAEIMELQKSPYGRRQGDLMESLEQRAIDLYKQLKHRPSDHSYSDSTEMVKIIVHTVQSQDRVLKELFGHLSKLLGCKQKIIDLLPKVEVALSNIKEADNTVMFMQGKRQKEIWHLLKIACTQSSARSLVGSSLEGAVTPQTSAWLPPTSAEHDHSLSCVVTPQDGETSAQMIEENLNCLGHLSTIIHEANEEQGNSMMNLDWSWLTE
Put plainly: Inhibition of human IKK-alpha by substrate phosphorylation assay. In a few lines: as §1

The next assay has as its system Mus musculus. Briefly: Antiinflammatory activity in po dosed DBA/2 mouse assessed as inhibition of LPS-stimulated plasma TNFalpha production pretreated 60 mins before LPS challenge measured after 90 mins by ELISA. The format is functional, organism-based. In a few lines: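 Female DBA/2 mice were given compound by oral gavage at 3 and 10 mg/kg. After 60 min, LPS in 0.2 mL saline was injected i.p. Plasma TNF-α was measured by ELISA 90 min after the LPS challenge.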

A word on the IC50: it is the concentration needed to halve the response being measured.

`NC(=O)Nc1sc2c(c1C(N)=O)CCc1nn(C3CCCN(Cc4ccc(O)cc4F)C3)cc1-2` (stereo unspecified): the concentration for half-maximal inhibition (IC50) was found to be 0.7 µM in the assay on THP-1 and 0.9 µM in assay [1].
The corresponding values for `CN(CCn1cc2c(n1)CCc1c-2sc(NC(N)=O)c1C(N)=O)Cc1ccccc1` are 5.1 µM and 4.6 µM.
Consider `NC(=O)Nc1sc2c(c1C(N)=O)CCc1nn(C3CCCN(Cc4ccc(N)cc4F)C3)cc1-2` (stereo unspecified), for which the IC50 amounted to 0.5 µM in the assay on THP-1, 9 µM in assay [2] and 0.5 µM in assay [1].
`NC(=O)Nc1sc2c(c1C(N)=O)CCc1nn(C3CCCN(Cc4ccc(Cl)cc4F)C3)cc1-2` (stereo unspecified): the IC50 with THP-1 was found to be 4.4 µM; in assay [2], 41 µM; in assay [1], 0.5 µM.
`NC(=O)Nc1sc2c(c1C(N)=O)CCc1nn(C3CCCN(Cc4ccc(F)cc4F)C3)cc1-2` (stereo unspecified): the inhibition entry in the assay on Mus musculus was “Dose-dependent effect”. Besides, the IC50 in the assay with THP-1 was 0.8 µM; in assay [2], above 100 µM; in assay [1], 1.7 µM.
Molecule `CN(C)CCn1cc2c(n1)CCc1c-2sc(NC(N)=O)c1C(N)=O` showed an IC50 in assay [1] of 8.8 µM.
On to `NC(=O)Nc1sc2c(c1C(N)=O)CCc1nn(Cc3ccc(F)cc3)cc1-2`, for which the IC50 in the assay with THP-1 is 2.5 µM; in assay [1] it was 0.9 µM.
`CC(=O)Nc1ccc(CN2CCCC(n3cc4c(n3)CCc3c-4sc(NC(N)=O)c3C(N)=O)C2)c(F)c1` (stereo unspecified) showed an IC50 in assay [1] above 10 µM.
For the molecule `NC(=O)Nc1sc2c(c1C(N)=O)CCc1nn(C3CCCN(Cc4ccccc4)C3)cc1-2` (racemic), the IC50 in the assay on THP-1 was 0.5 µM; in assay [2] it was above 100 µM; in assay [1], 2.2 µM.
On to `NC(=O)Nc1sc2c(c1C(N)=O)CCc1nn(Cc3ccccn3)cc1-2`, for which the IC50 was above 30 µM in the assay with THP-1 and 4.5 µM in assay [1].
The molecule `CCCCCCn1cc2c(n1)CCc1c-2sc(NC(N)=O)c1C(N)=O` yielded an IC50 in assay [1] of 8.4 µM.
Turning to `CCCCn1cc2c(n1)CCc1c-2sc(NC(N)=O)c1C(N)=O`, the values for the IC50 (in the assay on THP-1; in assay [1]) were 4 µM and 2.7 µM, respectively.
Take `NC(=O)Nc1sc2c(c1C(N)=O)CCc1nn(C3CCCCN(Cc4ccccc4)C3)cc1-2` (racemic): the IC50 in assay [1] is above 10 µM.
Turning to `NC(=O)Nc1sc2c(c1C(N)=O)CCc1c-2cnn1Cc1ccc(F)cc1`, the IC50 with THP-1 was 12 µM; in assay [1], 0.2 µM.
In the case of `NC(=O)Nc1sc2c(c1C(N)=O)CCc1nn(C3CCCN(Cc4ccc(Cl)cc4)C3)cc1-2` (stereo unspecified), the results for the IC50 (with THP-1; in assay [2]; in assay [1]) were 0.6 µM, above 100 µM and 2.5 µM, respectively.
Turning to `CC(C)n1cc2c(n1)CCc1c-2sc(NC(N)=O)c1C(N)=O`, the IC50 with THP-1 stood at 4.6 µM; in assay [1], 2.3 µM.
As to `NC(=O)Nc1sc2c(c1C(N)=O)CCc1nn(C3CN(Cc4ccccc4)C3)cc1-2`, the IC50 in the assay with THP-1 amounted to 2.5 µM; in assay [1], 7.1 µM.
The corresponding values for `NC(=O)Nc1sc2c(c1C(N)=O)CCc1nn(Cc3ccccc3)cc1-2` are 5.6 µM and 4.2 µM.
On to `NC(=O)Nc1sc2c(c1C(N)=O)CCc1nn(Cc3cccnc3)cc1-2`, for which the IC50 with THP-1 was found to be 24 µM; in assay [1], 4.8 µM.
The corresponding values for `NC(=O)Nc1sc2c(c1C(N)=O)CCc1nn(C3CCN(Cc4ccccc4)CC3)cc1-2` are 1.2 µM and 4.8 µM.
On the same counts, the results for `NC(=O)Nc1sc2c(c1C(N)=O)CCc1nn(C3CCCN(Cc4cc(F)c(F)cc4F)C3)cc1-2` (stereo unspecified) are 0.3 µM and 3.1 µM.
As for `NC(=O)Nc1sc2c(c1C(N)=O)CCc1nn(Cc3ccncc3)cc1-2`, the IC50 amounted to 9 µM in the assay with THP-1 and 2.3 µM in assay [1].
Turning to `COc1ccc(CN2CCCC(n3cc4c(n3)CCc3c-4sc(NC(N)=O)c3C(N)=O)C2)c(F)c1` (stereo unspecified), the IC50 was 3.8 µM in the assay on THP-1, above 100 µM in assay [2] and 1.9 µM in assay [1].
As to `CCCn1cc2c(n1)CCc1c-2sc(NC(N)=O)c1C(N)=O`, the IC50 amounted to 5.2 µM in the assay on THP-1 and 2.9 µM in assay [1].
In assay [1], `COCCn1cc2c(n1)CCc1c-2sc(NC(N)=O)c1C(N)=O` returned an IC50 of 11 µM.
`NC(=O)Nc1sc2c(c1C(N)=O)CCc1nn(C3CCN(Cc4ccccc4)C3)cc1-2` (racemic): the IC50 stood at 1.7 µM with THP-1 and 3 µM in assay [1].
On the same counts, the results for `CCCn1ncc2c1CCc1c-2sc(NC(N)=O)c1C(N)=O` are 42 µM and 2.2 µM.
